Laboratory results as given in ChEMBL document CHEMBL1926624, “Secondary metabolites from the roots of Neolitsea daibuensis and their anti-inflammatory activity” (J Nat Prod, 2011).
Converted amounts (≈) assume the structure as drawn.

Legend:
[1] = Cytotoxicity against mouse RAW264.7 cells assessed as reduction in cell viability after 3 hrs by alamar blue assay; format: cell-based
In short: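 Viability was tested in the same RAW 264.7 wells after the supernatant was removed for nitrite. 10% AlamarBlue in DMEM was added and the plates incubated at 37 °C. Absorbance was read at 570/600 nm against cell-free blanks, with LPS+vehicle wells set as 100% viability. CC50 = concentration lowering viability by 50%; mean ± SE.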

[2] = target: T1, Nitric oxide synthase, inducible (Mus musculus) (UniProt P29477); assay: Inhibition of iNOS-mediated NO production in LPS-stimulated mouse RAW264.7 cells after 24 hrs by Griess reagent method relative to control; format: cell-based
T1 sequence (whole entry): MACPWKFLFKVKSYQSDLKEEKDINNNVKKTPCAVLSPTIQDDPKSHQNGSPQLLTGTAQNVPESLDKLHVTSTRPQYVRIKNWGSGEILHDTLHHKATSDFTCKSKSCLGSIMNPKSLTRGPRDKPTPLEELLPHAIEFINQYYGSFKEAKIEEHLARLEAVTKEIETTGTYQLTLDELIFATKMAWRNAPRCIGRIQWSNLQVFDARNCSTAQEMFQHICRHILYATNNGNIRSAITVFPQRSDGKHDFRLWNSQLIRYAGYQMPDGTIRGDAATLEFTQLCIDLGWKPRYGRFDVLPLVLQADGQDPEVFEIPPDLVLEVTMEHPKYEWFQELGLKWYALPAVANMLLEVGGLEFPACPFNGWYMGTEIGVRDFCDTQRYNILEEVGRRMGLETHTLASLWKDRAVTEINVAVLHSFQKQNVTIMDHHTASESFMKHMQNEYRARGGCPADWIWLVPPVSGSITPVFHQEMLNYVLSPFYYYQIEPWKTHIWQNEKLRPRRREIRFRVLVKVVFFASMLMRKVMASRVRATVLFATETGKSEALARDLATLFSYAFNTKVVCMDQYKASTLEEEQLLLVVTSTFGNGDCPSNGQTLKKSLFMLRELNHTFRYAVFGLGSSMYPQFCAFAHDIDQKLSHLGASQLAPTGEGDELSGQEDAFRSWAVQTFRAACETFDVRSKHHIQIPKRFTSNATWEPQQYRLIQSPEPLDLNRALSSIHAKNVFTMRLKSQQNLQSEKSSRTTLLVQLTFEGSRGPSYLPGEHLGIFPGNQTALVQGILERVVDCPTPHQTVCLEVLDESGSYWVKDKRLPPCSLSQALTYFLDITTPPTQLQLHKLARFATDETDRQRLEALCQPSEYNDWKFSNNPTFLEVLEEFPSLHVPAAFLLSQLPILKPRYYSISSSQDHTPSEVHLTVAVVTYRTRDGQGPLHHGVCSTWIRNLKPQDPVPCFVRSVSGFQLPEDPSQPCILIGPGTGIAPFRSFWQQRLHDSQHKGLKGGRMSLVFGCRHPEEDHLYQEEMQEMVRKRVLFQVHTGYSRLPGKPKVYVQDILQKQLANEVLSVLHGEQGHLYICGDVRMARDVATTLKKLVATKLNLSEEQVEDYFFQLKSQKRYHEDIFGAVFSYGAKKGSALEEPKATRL
In short: (§1)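 RAW 264.7 murine macrophages in DMEM with 10% FCS were grown to confluence for 24 h, then held serum-free for 4 h. Test agent, or 0.1% DMSO vehicle, was given with LPS (200 ng/mL) for 24 h. Supernatant nitrite was measured with Griess reagent (10 min, room temperature) at A550 against a NaNO2 standard curve. % inhibition is relative to vehicle+LPS; Emax at 100 μM; IC50 = concentration giving 50% Emax; n = 4−6.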

[3] = target: T2, Nitric oxide synthase, inducible (Mus musculus, UniProt P29477); assay: Inhibition of iNOS-mediated NO production in LPS-stimulated mouse RAW264.7 cells after 24 hrs by Griess reagent method; format: cell-based; in short: as §1
T2 sequence (P29477 whole entry): T1 sequence (whole entry)

[4] = target: T1, Nitric oxide synthase, inducible (Mus musculus); assay: Inhibition of iNOS-mediated NO production in LPS-stimulated mouse RAW264.7 cells at 25 uM after 24 hrs by Griess reagent method relative to control; format: cell-based
In short: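 Confluent RAW 264.7 cells, serum-starved 4 h, received test agent at 25 μM, or 0.1% DMSO vehicle, together with LPS (200 ng/mL) for 24 h. Supernatant nitrite was read by Griess reaction, A550, against a NaNO2 standard curve. Result is maximal inhibition expressed as % of vehicle+LPS nitrite; n = 4−6.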

[5] = tested on: RAW264.7; assay: Cytotoxicity against mouse RAW264.7 cells assessed as reduction in cell viability at 50 uM after 3 hrs by alamar blue assay; format: cell-based; settings: raw264.7, 3 h
[6] = Antiinflammatory activity in human neutrophils assessed as inhibition of fMLP-induced superoxide anion production; format: functional, cell-based; settings: Neutrophil
[7] = Antiinflammatory activity in human neutrophils assessed as inhibition of […] superoxide anion production; format: functional, cell-based; settings: Neutrophil

Row | Compound | CC50 at 3 h [1] | Emax [2] | inhibition [2] | IC50 [3] | Emax [4] | Activity [5] | IC50 [6] | IC50 [7]
1 | COc1cc2c([nH]c3ccc(O)cc32)c(Cc2ccc(O)cc2)n1 [DAIBUCARBOLINE A] | 94.8 µM | 96.1% | Dose-dependent effect | 18.4 µM | – | – | – | –
2 | C=C[C@@]1(C)Cc2occ(C)c2[C@@H]2OC(=O)C(=C)[C@@H]21 [ISOLINDERALACTONE] | 66.4 µM | – | – | 0.3 µM | 100% | Toxic | – | –
3 | C/C1=C\CCC2=C[C@@H](OC2=O)c2c(C)coc2C1 [LINDERALACTONE] | – | – | – | – | – | – | 8.48 µg/mL (≈ 34.7 µM) | 8.48 µg/mL (≈ 34.7 µM)
4 | N=C(NCCC[C@H](N)C(=O)O)N[N+](=O)[O-] [NITROARGININE] | > 100 µM | 41.2% | – | 144 µM | – | – | – | –
5 | N=C(N)NN [PIMAGEDINE] | > 100 µM | 83.5% | – | 28.5 µM | – | – | – | –
6 | COc1cc(O)c2c(=O)c(-c3ccc(O)cc3)coc2c1 [PRUNETIN] | > 100 µM | 94.8% | – | 10.5 µM | – | – | – | –
7 | Cc1coc2c1[C@H]1C=C(CC[C@@H]3O[C@@]3(C)C2)C(=O)O1 [PSEUDONEOLINDERANE] | – | – | – | – | – | – | 3.21 µg/mL (≈ 12.3 µM) | 3.21 µg/mL (≈ 12.3 µM)
8 | COc1cc(O)c2c(c1)O[C@H](c1ccc(O)cc1)CC2=O [SAKURANETIN] | > 100 µM | 85.2% | – | 19.6 µM | – | – | – | –
